The values that follow come from the array DNA melting data of Ke et al. (doi:10.1101/2024.01.08.574731).

Data set [1] can be described thus: folding enthalpy; higher = less favourable; fluorescence melt of hairpins on a sequencing array, two-state fit. As to conditions: sodium 0.088 M. In a few lines: (§1)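 Two-state fits, bootstrapped, provided melting temperature and folding enthalpy from Cy3 fluorescence normalised to pre-quench Cy3 and to control constructs. Library hairpins with annealed Cy3 and quencher oligos were imaged on a sequenced MiSeq flow cell in 50 mM Na-HEPES pH 8.0, 25 mM NaCl, at 2.5 °C intervals up to 60 °C. Four replicates were combined with inverse-variance weighting. A 9.35 °C upward shift was applied to fitted temperatures to match UV melts.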

Data set [2] is described as follows: melting temperature; fluorescence melt of hairpins on a sequencing array, two-state fit, raised by 9.35 °C to match UV melts. As to conditions: sodium 0.088 M. In a few lines:
as §1

For the sequence GCGTTCGAAAGAAAGCGC ((((((....)))..))), in data set [1], the folding enthalpy is -29.4 kcal/mol. For the same sequence, the Tm in data set [2] was 53.2 °C.
GCGTTCGAAAGAACTCGC ((((((....)))..))): the folding enthalpy in data set [1] is -17 kcal/mol. The Tm in data set [2] came out at 44.7 °C.
On to GCGTTCGAAAGAAGGCGC ((((((....)))..))), for which the folding enthalpy in data set [1] is -33.6 kcal/mol. Further, the Tm in data set [2] was 55.6 °C.
For the sequence GCGTTCGACGC ((((...)))), in data set [1], the folding enthalpy is -23.7 kcal/mol. Besides, the Tm in data set [2] was 53.8 °C.
The like results for GCGTTCGCACGC ((((....)))) were, in that order, -18.8 kcal/mol and 56.5 °C.
As for GCGTTCGGAAACAAACGC (((((.(....).))))), the folding enthalpy in data set [1] was -34.6 kcal/mol. In data set [2], the Tm stood at 47.9 °C.
The matching figures for GCGTTCGGAAACGGACGC ((((.((....)).)))): -40.2 kcal/mol and 64 °C.
For GCGTTCGGAAACGGATGC ((.(.((....)).).)), in data set [1], the folding enthalpy was -33.1 kcal/mol. The Tm in data set [2] came to 44.7 °C.
In the case of GCGTTCTCACGC ((((....)))), the folding enthalpy in data set [1] was -25.9 kcal/mol. The Tm in data set [2] was found to be 50.6 °C.
As for GCGTTGAAAAACGC (((((....))))), the folding enthalpy in data set [1] is -30.2 kcal/mol. Besides, the Tm in data set [2] is 61.2 °C.
GCGTTGCACGC ((((...)))): in data set [1], the folding enthalpy is -23 kcal/mol. Also, the Tm in data set [2] is 59.4 °C.
The like results for GCGTTGCGAAAGCAAGGC ((.((((....)))).)) were, in that order, -30.3 kcal/mol and 68.5 °C.
GCGTTGCGAAAGCACAGC ((..(((....)))..)): in data set [1], the folding enthalpy was -20.9 kcal/mol. Besides, in data set [2], the Tm was found to be 51.1 °C.
The matching figures for GCGTTGCGAAAGCACCGC (((.(((....))).))): -47.7 kcal/mol and 59.1 °C.
Turning to GCGTTGCGAAAGCAGGGC ((..(((....)))..)), in data set [1], the folding enthalpy is -23.5 kcal/mol. In addition, the Tm in data set [2] amounted to 55.7 °C.
Turning to GCGTTGCGAAAGCAGTGC ((..(((....)))..)), the folding enthalpy in data set [1] is -17.8 kcal/mol. In addition, the Tm in data set [2] was 51.6 °C.
In the case of GCGTTGCGAAAGCATGGC ((..(((....)))..)), the folding enthalpy in data set [1] was -18.9 kcal/mol. Besides, in data set [2], the Tm turned out to be 42.9 °C.
GCGTTGCGAAAGCCAAGC ((.(.((....)).).)): the folding enthalpy in data set [1] is -21.3 kcal/mol. Further, the Tm in data set [2] turned out to be 46.9 °C.
Take GCGTTGCGAAAGCCCCGC (((..((....))..))): the folding enthalpy in data set [1] was -18.2 kcal/mol. The Tm in data set [2] amounted to 48.3 °C.
The like results for GCGTTGCGAAAGCTAGGC ((.(.((....)).).)) were, in that order, -19.2 kcal/mol and 48.9 °C.
The like results for GCGTTGCGAAAGCTTCGC (((..((....))..))) were, in that order, -14.3 kcal/mol and 64 °C.
Take GCGTTGGTACGC ((((....)))): in data set [1], the folding enthalpy was -20.9 kcal/mol. Moreover, the Tm in data set [2] worked out at 51.3 °C.
Take GCGTTGTAACGC ((((....)))): in data set [1], the folding enthalpy is -27.4 kcal/mol. In addition, the Tm in data set [2] is 56.8 °C.
The like results for GCGTTGTCGAAAGACCGC (((..(((....)))))) were, in that order, -27.1 kcal/mol and 50.6 °C.
The like results for GCGTTTCGAAAGAATCGC (((.(((....))).))) were, in that order, -46 kcal/mol and 53.5 °C.
In the case of GCGTTTGGAAACAAACGC (((((((....))))))), the folding enthalpy in data set [1] was -41.4 kcal/mol. In addition, the Tm in data set [2] is 67.7 °C.
As to GCGTTTGGACGC ((((....)))), the folding enthalpy in data set [1] was -19.2 kcal/mol. Also, the Tm in data set [2] was determined as 54.2 °C.
In the case of GCTAAAACGAAAGTTAGC (((..(((....)))))), in data set [1], the folding enthalpy was -27.8 kcal/mol. Besides, in data set [2], the Tm turned out to be 40.1 °C.
For GCTAAACGAAAGTTAGC (((.(((....)))))), the folding enthalpy in data set [1] is -26.6 kcal/mol. In addition, the Tm in data set [2] was found to be 48.3 °C.
GCTAAACGAAAGTTGAGC (((.(((....))).))): in data set [1], the folding enthalpy was -31.8 kcal/mol. The Tm in data set [2] was 50.8 °C.
Regarding GCTAACCGAAAGGTCAGC (((.(((....))).))), the folding enthalpy in data set [1] is -29.7 kcal/mol. Further, the Tm in data set [2] is 49.7 °C.
GCTAACCGAAAGGTGAGC (((.(((....))).))): the folding enthalpy in data set [1] is -32.1 kcal/mol. Moreover, the Tm in data set [2] turned out to be 59.7 °C.
The matching figures for GCTAACGAAAGTTAAAGC ((((((....)))..))): -18.5 kcal/mol and 36.7 °C.
The like results for GCTAACGAAAGTTAGAGC ((((((....)))..))) were, in that order, -16.1 kcal/mol and 45.8 °C.
Regarding GCTAACGAAAGTTGAAGC ((((((....)))..))), the folding enthalpy in data set [1] was -15.2 kcal/mol. The Tm in data set [2] came to 34.6 °C.
The matching figures for GCTAACGGAAACGCTAGC ((((.((....)).)))): -33.9 kcal/mol and 44.8 °C.
In the case of GCTAACTCGAAAGAGAGC (((..(((....)))))), the folding enthalpy in data set [1] was -16.5 kcal/mol. In addition, the Tm in data set [2] was 32 °C.
